# Measured values reported in ChEMBL document CHEMBL1212900, “Falcipain inhibitors: optimization studies of the 2-pyrimidinecarbonitrile lead series” (J Med Chem, 2010).
# Key:
# [1] = Inhibition of Plasmodium falciparum falcipain-3 expressed in Escherichia coli
# Outline: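 Refolded recombinant enzyme from E. coli, 2 nM, in 100 mM sodium acetate pH 5.5 with 500 μM CHAPS and 10 mM DTT, DMSO up to 1%. H-D-Val-Leu-Arg-AFC at 150 μM final. Reaction started by enzyme addition; fluorescence monitored 1 h at room temperature. IC50 derived from percent activity plotted against inhibitor concentration.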
# [2] = Inhibition of Plasmodium falciparum falcipain-2 expressed in Escherichia coli
# Outline: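 Recombinant E. coli-expressed, refolded enzyme at 0.25 nM in 100 mM sodium acetate pH 5.5, 500 μM CHAPS, 10 mM DTT, DMSO ≤1%. Substrate H-D-Val-Leu-Arg-AFC at 30 μM final. Inhibitor dilutions mixed with substrate, enzyme added last; fluorescence followed 1 h at room temperature. IC50 from percent activity versus concentration.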
# Plasmodium falciparum = assay: Antiplasmodial activity against Plasmodium falciparum W2 after 48 hrs; format: functional, organism-based; conditions: W2, 48 h
# Outline: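 W2 P. falciparum grown in human erythrocytes, 2% hematocrit, RPMI with 10% human serum or 0.5% AlbuMAX II; sorbitol-synchronized. Serial dilutions from DMSO stocks added at ring stage for 48 h, medium and drug renewed at 24 h. Cells fixed in 1% formaldehyde, stained with YOYO-1, parasitemia counted by flow cytometry; IC50 from percent parasitemia versus untreated controls.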
compound,measurement,setting,value
CN1CCN(Cc2ccc(C(=O)NN(CC3CCC3)c3nc(C#N)ncc3Br)cc2)CC1,IC50,[1],111 nM
same,IC50,[2],3 nM
same,IC50,Plasmodium falciparum,438 nM
CN1CCN(Cc2ccc(C(=O)NN(CC3CCCC3)c3nc(C#N)ncc3Br)cc2)CC1,IC50,[1],6 nM
same,IC50,[2],0.5 nM
same,IC50,Plasmodium falciparum,33 nM
CN1CCN(Cc2ccc(C(=O)NN(CC3CCCCC3)c3nc(C#N)ncc3Br)cc2)CC1,IC50,[1],16 nM
same,IC50,[2],2 nM
same,IC50,Plasmodium falciparum,263 nM
CN1CCN(Cc2ccc(C(=O)NN(CC3(C)CCCCC3)c3nc(C#N)ncc3Br)cc2)CC1,IC50,[1],17 nM
same,IC50,[2],5 nM
same,IC50,Plasmodium falciparum,1490 nM
CN1CCN(Cc2ccc(C(=O)NN(CCC3CCCC3)c3nc(C#N)ncc3Br)cc2)CC1,IC50,[1],45 nM
same,IC50,[2],4 nM
same,IC50,Plasmodium falciparum,177 nM
CN1CCN(Cc2ccc(C(=O)NN(Cc3ccccc3)c3nc(C#N)ncc3Br)cc2)CC1,IC50,[1],335 nM
same,IC50,[2],5 nM
same,IC50,Plasmodium falciparum,2370 nM
CN1CCN(Cc2ccc(C(=O)NN(CCc3ccccc3)c3nc(C#N)ncc3Br)cc2)CC1,IC50,[1],105 nM
same,IC50,[2],23 nM
same,IC50,Plasmodium falciparum,2180 nM
CN1CCN(Cc2ccc(C(=O)NN(CC3CC=CC3)c3nc(C#N)ncc3Br)cc2)CC1,IC50,[1],16 nM
same,IC50,[2],0.7 nM
same,IC50,Plasmodium falciparum,98 nM
CN1CCN(Cc2ccc(C(=O)NN(c3nc(C#N)ncc3Br)C3CCC3)cc2)CC1,IC50,[1],173 nM
same,IC50,[2],2 nM
same,IC50,Plasmodium falciparum,90 nM
CN1CCN(Cc2ccc(C(=O)NN(c3nc(C#N)ncc3Br)C3CCCC3)cc2)CC1,IC50,[1],11 nM
same,IC50,[2],< 0.5 nM
same,IC50,Plasmodium falciparum,24 nM
CN1CCN(Cc2ccc(C(=O)NN(c3nc(C#N)ncc3Br)C3CCCCC3)cc2)CC1,IC50,[1],6 nM
same,IC50,[2],0.5 nM
same,IC50,Plasmodium falciparum,27 nM
CN1CCN(Cc2ccc(C(=O)NN(c3nc(C#N)ncc3Br)C3CCCC3(C)C)cc2)CC1 (stereo not drawn),IC50,[1],110 nM
same,IC50,[2],2 nM
same,IC50,Plasmodium falciparum,104 nM
CC1CCC(N(NC(=O)c2ccc(CN3CCN(C)CC3)cc2)c2nc(C#N)ncc2Br)C1 (stereo not drawn),IC50,[1],45 nM
same,IC50,[2],0.9 nM
same,IC50,Plasmodium falciparum,68 nM
C[C@@H]1CCC[C@H]1N(NC(=O)c1ccc(CN2CCN(C)CC2)cc1)c1nc(C#N)ncc1Br,IC50,[1],3 nM
same,IC50,[2],0.2 nM
same,IC50,Plasmodium falciparum,5 nM
CN1CCN(Cc2ccc(C(=O)NN(CC3CCCO3)c3nc(C#N)ncc3Br)cc2)CC1 (stereo not drawn),IC50,[1],99 nM
same,IC50,[2],14 nM
same,IC50,Plasmodium falciparum,1880 nM
CC1OCCC1CN(NC(=O)c1ccc(CN2CCN(C)CC2)cc1)c1nc(C#N)ncc1Br (stereo not drawn),IC50,[1],75 nM
same,IC50,[2],2 nM
same,IC50,Plasmodium falciparum,193 nM
CN1CCN(Cc2ccc(C(=O)NN(CC3CCOCC3)c3nc(C#N)ncc3Br)cc2)CC1,IC50,[1],135 nM
same,IC50,[2],11 nM
same,IC50,Plasmodium falciparum,310 nM
CN1CCN(Cc2ccc(C(=O)NN(Cc3ccco3)c3nc(C#N)ncc3Br)cc2)CC1,IC50,[1],180 nM
same,IC50,[2],4 nM
same,IC50,Plasmodium falciparum,721 nM
CN1CCN(Cc2ccc(C(=O)NN(Cc3ccoc3)c3nc(C#N)ncc3Br)cc2)CC1,IC50,[1],133 nM
same,IC50,[2],2 nM
same,IC50,Plasmodium falciparum,333 nM
Cc1nn(-c2ccccc2)nc1C(=O)NN(CC(C)C)c1nc(C#N)ncc1Br,IC50,[1],1100 nM
same,IC50,[2],676 nM
CN1CCN(Cc2ccc(C(=O)NN(c3nc(C#N)ncc3Br)C3CCOCC3)cc2)CC1,IC50,[1],17 nM
same,IC50,[2],0.9 nM
same,IC50,Plasmodium falciparum,59 nM
CC(=O)N1CCC(N(NC(=O)c2ccc(CN3CCN(C)CC3)cc2)c2nc(C#N)ncc2Br)CC1,IC50,[1],26 nM
same,IC50,[2],< 0.5 nM
same,IC50,Plasmodium falciparum,28 nM
CC(=O)NC1CCC(N(NC(=O)c2ccc(CN3CCN(C)CC3)cc2)c2nc(C#N)ncc2Br)CC1 (stereo not drawn),IC50,[1],88 nM
same,IC50,[2],8 nM
same,IC50,Plasmodium falciparum,1310 nM
COc1ccc(CC(=O)NN(CC(C)C)c2nc(C#N)ncc2Br)cc1,IC50,[1],6 nM
same,IC50,[2],1.5 nM
COc1ccc(CC(=O)NN(CC(C)C)c2nc(C#N)ncc2Cl)cc1,IC50,[1],5 nM
same,IC50,[2],1 nM
CC(C)CN(NC(=O)Cc1ccc(F)cc1)c1nc(C#N)ncc1Br,IC50,[1],4 nM
same,IC50,[2],3 nM
CC(C)CN(NC(=O)Cc1c(F)cccc1F)c1nc(C#N)ncc1Br,IC50,[1],8 nM
same,IC50,[2],0.5 nM
CC(C)CN(NC(=O)Cc1c(Cl)cccc1Cl)c1nc(C#N)ncc1Br,IC50,[1],66 nM
same,IC50,[2],1 nM
Cc1cc(C)c(CC(=O)NN(CC(C)C)c2nc(C#N)ncc2Br)c(C)c1,IC50,[1],21 nM
same,IC50,[2],1 nM
CC(C)CN(NC(=O)C(C)(C)c1ccccc1)c1nc(C#N)ncc1Br,IC50,[1],60 nM
same,IC50,[2],18 nM
CC(C)CN(NC(=O)C(C)(C)c1ccc(Cl)cc1)c1nc(C#N)ncc1Br,IC50,[1],18 nM
same,IC50,[2],4 nM
COc1ccc(C(C)(C)C(=O)NN(CC(C)C)c2nc(C#N)ncc2Br)cc1,IC50,[1],34 nM
same,IC50,[2],6 nM
CC(C)CN(NC(=O)C1(c2ccccc2)CC1)c1nc(C#N)ncc1Br,IC50,[1],102 nM
same,IC50,[2],6 nM
CC(C)CN(NC(=O)C1(c2ccc(Cl)cc2)CC1)c1nc(C#N)ncc1Br,IC50,[1],69 nM
same,IC50,[2],15 nM
CC(C)CN(NC(=O)C1(c2ccc(Cl)cc2)CCC1)c1nc(C#N)ncc1Br,IC50,[1],216 nM
same,IC50,[2],12 nM
CC(C)CN(NC(=O)C1(c2ccccc2)CCCC1)c1nc(C#N)ncc1Br,IC50,[1],137 nM
same,IC50,[2],11 nM
CC(C)CN(NC(=O)C1(c2ccc(Cl)cc2)CCCC1)c1nc(C#N)ncc1Br,IC50,[1],184 nM
same,IC50,[2],12 nM
CC(C)CN(NC(=O)C1(c2ccc(Cl)cc2)CCCCC1)c1nc(C#N)ncc1Br,IC50,[1],1650 nM
same,IC50,[2],40 nM
CC(C)CN(NC(=O)C(N)c1ccccc1)c1nc(C#N)ncc1Br (stereo not drawn),IC50,[1],34 nM
same,IC50,[2],7 nM
CCCN1CCN(c2ccc(C(=O)NN(CC(C)C)c3nc(C#N)ncc3Br)cc2)CC1,IC50,[1],32 nM
same,IC50,[2],< 0.5 nM
same,IC50,Plasmodium falciparum,25 nM
CC(C)CN(NC(=O)c1ccc(N2CCN(C)CC2)cc1)c1nc(C#N)ncc1Br,IC50,[1],32 nM
same,IC50,[2],< 0.2 nM
same,IC50,Plasmodium falciparum,33 nM
CC(C)CN(NC(=O)c1ccc(OCCN2CCOCC2)cc1)c1nc(C#N)ncc1Br,IC50,[1],145 nM
same,IC50,[2],3 nM
same,IC50,Plasmodium falciparum,622 nM
CC(C)CN(NC(=O)c1ccc(OCCN2CCOCC2)cc1)c1nc(C#N)ncc1Cl,IC50,[1],90 nM
same,IC50,[2],2 nM
same,IC50,Plasmodium falciparum,870 nM
CC(C)CN(NC(=O)c1ccc(N2CCOCC2)nc1)c1nc(C#N)ncc1Br,IC50,[1],53 nM
same,IC50,[2],0.2 nM
same,IC50,Plasmodium falciparum,1530 nM
CC(C)CN(NC(=O)c1ccc(CN2CCN(C)CC2)o1)c1nc(C#N)ncc1Br,IC50,[1],12 nM
same,IC50,[2],0.7 nM
same,IC50,Plasmodium falciparum,21 nM
CC(C)CN(NC(=O)c1ccc(CN2CCN(C)CC2)s1)c1nc(C#N)ncc1Br,IC50,[1],12 nM
same,IC50,[2],0.2 nM
same,IC50,Plasmodium falciparum,10 nM
CC(C)CN(NC(=O)c1cc(CN2CCN(C)CC2)on1)c1nc(C#N)ncc1Br,IC50,[1],46 nM
same,IC50,[2],1 nM
same,IC50,Plasmodium falciparum,33 nM
CC(C)CN(NC(=O)c1cc2cccc(CN3CCN(C)CC3)c2o1)c1nc(C#N)ncc1Br,IC50,[1],61 nM
same,IC50,[2],0.4 nM
same,IC50,Plasmodium falciparum,48 nM
CC(C)CN(NC(=O)c1ccc(CN2CCN(C)CC2)cc1)c1nc(C#N)ncc1Br,IC50,[1],55 nM
same,IC50,[2],0.4 nM
same,IC50,Plasmodium falciparum,15 nM
CN1CCN(Cc2ccc(C(=O)NN(CC(C)(C)C)c3nc(C#N)ncc3Br)cc2)CC1,IC50,[1],158 nM
same,IC50,[2],19 nM
same,IC50,Plasmodium falciparum,409 nM
CC(C)CCN(NC(=O)c1ccc(CN2CCN(C)CC2)cc1)c1nc(C#N)ncc1Br,IC50,[1],68 nM
same,IC50,[2],4 nM
same,IC50,Plasmodium falciparum,262 nM
CN1CCN(Cc2ccc(C(=O)NN(CCC(C)(C)C)c3nc(C#N)ncc3Br)cc2)CC1,IC50,[1],39 nM
same,IC50,[2],3 nM
same,IC50,Plasmodium falciparum,1500 nM
CCC(CC)CN(NC(=O)c1ccc(CN2CCN(C)CC2)cc1)c1nc(C#N)ncc1Br,IC50,[1],44 nM
same,IC50,[2],2 nM
same,IC50,Plasmodium falciparum,194 nM
CCCC(CCC)CN(NC(=O)c1ccc(CN2CCN(C)CC2)cc1)c1nc(C#N)ncc1Br,IC50,[1],802 nM
same,IC50,[2],81 nM
same,IC50,Plasmodium falciparum,1200 nM
CCCCC(CCCC)CN(NC(=O)c1ccc(CN2CCN(C)CC2)cc1)c1nc(C#N)ncc1Br,IC50,[1],656 nM
same,IC50,[2],293 nM
same,IC50,Plasmodium falciparum,566 nM
CCC(C)CN(NC(=O)c1ccc(CN2CCN(C)CC2)cc1)c1nc(C#N)ncc1Br (stereo not drawn),IC50,[1],35 nM
same,IC50,[2],0.9 nM
same,IC50,Plasmodium falciparum,24 nM
CCCC(C)CN(NC(=O)c1ccc(CN2CCN(C)CC2)cc1)c1nc(C#N)ncc1Br (stereo not drawn),IC50,[1],52 nM
same,IC50,[2],2 nM
same,IC50,Plasmodium falciparum,272 nM
CC(C)N(NC(=O)c1ccc(CN2CCN(C)CC2)cc1)c1nc(C#N)ncc1Br,IC50,[1],1370 nM
same,IC50,[2],29 nM
same,IC50,Plasmodium falciparum,401 nM
CCC(CC)N(NC(=O)c1ccc(CN2CCN(C)CC2)cc1)c1nc(C#N)ncc1Br,IC50,[1],2040 nM
same,IC50,[2],187 nM
same,IC50,Plasmodium falciparum,1610 nM
CN1CCN(Cc2ccc(C(=O)NN(CC3CC3)c3nc(C#N)ncc3Br)cc2)CC1,IC50,[1],330 nM
same,IC50,[2],5 nM
same,IC50,Plasmodium falciparum,1080 nM
CC(C)CN(NC(=O)c1ccnn1-c1ccccc1)c1nc(C#N)ncc1Cl,IC50,[1],63 nM
same,IC50,[2],7 nM
CC(C)CN(NC(=O)c1cc(-c2cccs2)on1)c1nc(C#N)ncc1Br,IC50,[1],218 nM
same,IC50,[2],4 nM
CC(C)CN(NC(=O)c1cc(-c2cccs2)[nH]n1)c1nc(C#N)ncc1Cl,IC50,[1],451 nM
same,IC50,[2],5 nM
C[C@H]1CCC[C@H]1N(NC(=O)OC(C)(C)C)c1nc(C#N)ncc1Br (relative stereo),IC50,[1],407 nM
same,IC50,[2],58 nM
C[C@@H]1CCC[C@H]1N(NC(=O)OC(C)(C)C)c1nc(C#N)ncc1Br (relative stereo),IC50,[1],6 nM
same,IC50,[2],3 nM
